Results on 48 compounds are retold here after ChEMBL document CHEMBL1135828, “Syntheses and antitumor targeting G1 phase of the cell cycle of benzoyldihydroisoquinolines and related 1-substituted isoquinolines” (J Med Chem, 2002).

SMILES strings stand for the structures. Where only a bound is given, the exact number is not on record here.

The subject of one test is L1210 (1565). Nature of the test: Percent inhibition against cells in G 1 phase by the compound at the dose 5 uM. To be noted: Mus musculus. Format: functional.
`COc1cc2c(cc1OCc1ccccc1)CCN=C2C(=O)c1cccc(O)c1`: the inhibition (usually the relative decrease from the control value, in per cent) at 5 µM is 67%.

Turning to `CCCCCOc1ccc2c(c1)CCN=C2C(=O)c1ccccc1`, the inhibition at 5 µM came to 63%.

In turn, `CCCCCOc1cc2c(cc1OC)CCN=C2C(=O)c1ccccc1` came in with an inhibition at 5 µM of 63%.

The next test relates to L1210 (1565). In words: Inhibitory activity against L 1210 cell proliferation. The class given is functional, cell-based. The settings on record: Mus musculus. In short, it runs like this: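 L1210 murine leukemia cells grown in RPMI 1640 with 10% fetal calf serum, 2 mM L-glutamine, penicillin/streptomycin and 10 mM Hepes (pH 7.4). Cells exposed to graded drug concentrations for 48 h. Microculture tetrazolium assay read-out; IC50 is the concentration reducing optical density by 50% relative to untreated controls.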
Consider `COc1ccccc1C(=O)C1=NCCc2cc(OCc3ccccc3)ccc21`, for which the IC50 (commonly the midpoint of a concentration-inhibition curve) is 12.3 µM.

`COc1cccc(C(=O)C2=NCCc3cc(OCc4ccccc4)ccc32)c1`: the IC50 was determined as 1.4 µM.

In turn, `COc1cc2c(cc1OCc1ccccc1)CCN=C2C(=O)c1cccc(O)c1` yielded an IC50 of 5.3 µM.

Compound `c1ccc(COc2ccc3c(c2)CCN=C3c2ccccc2)cc1` came in with an IC50 of more than 10 µM.

Consider `COc1cc2c(C(=O)c3ccccc3)nccc2cc1OCc1ccccc1`, for which the IC50 is more than 10 µM.

Turning to `COc1cc2c(cc1OCc1ccccc1)CCN=C2c1ccccc1O`, the 50% inhibitory concentration (IC50) is more than 10 µM.

Take `COc1cc2c(cc1OCc1ccccc1)C(C(=O)c1ccccc1)=NCC2`: the midpoint of inhibition, the IC50, lay at 3.6 µM. This lies in the single-digit micromolar range.

Consider `COc1cc2c(cc1OCc1ccccc1)CCN=C2C(=O)c1ccccc1`, for which the IC50 amounted to 4.1 µM. The IC50 values of the last two compounds are within 1.5-fold of each other.

With `CCCCCOc1cc2c(cc1OC)C(C)=NCC2`, the IC50 was 7.7 µM.

Regarding `COc1ccc(COc2cc3c(cc2OC)C(C(=O)c2ccccc2)=NCC3)cc1`, the IC50 was determined as 11.1 µM.

As for `CC(C)COc1ccc2c(c1)CCN=C2C(=O)c1ccccc1`, the half-maximal inhibitory concentration (IC50) is 11.9 µM.

`C/C=C/COc1cc2c(cc1OC)C(C(=O)c1ccccc1)=NCC2` yielded an IC50 of 13.1 µM. The IC50 values of the last two compounds are within 1.5-fold of each other.

For the compound `COc1ccc(C(=O)C2=NCCc3cc(OCc4ccccc4)ccc32)cc1`, the IC50 is more than 10 µM.

On to `CCCCC1=NCCc2cc(OCc3ccccc3)c(OC)cc21`, for which the IC50 was more than 10 µM.

In the case of `COc1cc2c(cc1OCC(C)C)CCN=C2C(=O)c1ccccc1`, the IC50 is 6.1 µM.

Turning to `CCCCCOc1ccc2c(c1)CCN=C2C(=O)c1ccccc1`, the 50% inhibitory concentration (IC50) turned out to be 1 µM.

As for `COc1cc2c(cc1OCc1ccccc1)CCN=C2c1ccccc1`, the half-inhibitory concentration (IC50) is more than 10 µM.

Compound `COc1cc2c(C(=O)c3ccccc3)nccc2cc1O` yielded a half-inhibitory concentration (IC50) of more than 10 µM.

In turn, `C[N+]1=C(C(=O)c2ccccc2)c2ccc(OCc3ccccc3)cc2CC1` gave an IC50 of 9.8 µM.

Compound `COc1cc2ccnc(C(=O)c3ccccc3)c2cc1O` registered a concentration for half-maximal inhibition (IC50) of more than 10 µM.

In turn, `COc1cc2c(cc1OCc1ccccc1)CCN=C2C(=O)c1ccc(O)cc1` gave an IC50 of more than 10 µM.

Regarding `O=C(C1=NCCc2cc(OCc3ccccc3)ccc21)c1ccccc1`, inhibition was half-maximal at 6.5 µM (IC50). This counts as single-digit micromolar.

Compound `COc1cc2c(cc1OCc1ccccc1)CCN=C2C(=O)c1ccccc1OC` returned an IC50 of more than 10 µM.

For the compound `CCCCCOc1cc2ccnc(C(=O)c3ccccc3)c2cc1OC`, the 50% inhibitory concentration (IC50) was more than 10 µM.

On to `CCOc1cc2c(cc1OC)C(C(=O)c1ccccc1)=NCC2`, for which the IC50 was determined as 11.9 µM.

Take `COc1ccc(C(=O)C2=NCCc3cc(OCc4ccccc4)c(OC)cc32)cc1OC`: the IC50 came out at 13 µM.

Regarding `COc1cccc(C(=O)C2=NCCc3cc(OCc4ccccc4)c(OC)cc32)c1`, the 50% inhibitory concentration (IC50) amounted to 2.5 µM.

In turn, `COc1cc2c(cc1OCc1ccccc1)CCN=C2C(=O)c1ccccc1O` had an IC50 of more than 10 µM.

`CCCCCOc1cc2c(cc1OC)CCN=C2C(=O)c1ccccc1` gave a half-maximal inhibitory concentration (IC50) of 3.7 µM. In other words, the single-digit micromolar range.

In turn, `CC(C)=CCOc1ccc2c(c1)CCN=C2C(=O)c1ccccc1` came in with a 50% inhibitory concentration (IC50) of 3.8 µM.

`COc1cc2c(C(=O)c3cccc(O)c3)nccc2cc1OCc1ccccc1`: the IC50 amounted to 11.6 µM.

The compound `COc1cc2c(cc1OCc1ccccc1)CCN=C2C(=O)c1ccc(OS(=O)(=O)c2ccc(C)cc2)cc1` registered an IC50 of more than 10 µM.

Regarding `COc1cc2c(cc1O)C(C(=O)c1ccccc1)=NCC2`, the IC50 is more than 10 µM.

`COc1cc2c(C(=O)c3ccccc3O)nccc2cc1OCc1ccccc1` displayed an IC50 of more than 10 µM.

The compound `COc1cc2c(cc1O)CCN=C2c1ccccc1` returned a 50% inhibitory concentration (IC50) of more than 10 µM.

On to `CCCCCOc1cc2c(cc1OC)C(C(=O)c1ccccc1)=NCC2`, for which the IC50 was found to be 4.5 µM. This counts as single-digit micromolar.

Compound `COc1cc2c(cc1OCc1ccccc1)CCN=C2C(=O)c1cccc(OC(C)=O)c1` registered a half-maximal inhibitory concentration (IC50) of 4.7 µM.

Turning to `COc1ccc(C(=O)C2=[N+](C)CCc3cc(OCc4ccccc4)c(OC)cc32)cc1OC`, the half-inhibitory concentration (IC50) is more than 10 µM.

With `COc1cc2c(C(=O)c3ccc(O)cc3)nccc2cc1OCc1ccccc1`, the half-inhibitory concentration (IC50) came to 11.5 µM. That is a double-digit micromolar value.

Turning to `COc1ccc(C(=O)C2=NCCc3cc(OCc4ccccc4)ccc32)cc1OC`, the concentration for half-maximal inhibition (IC50) is more than 10 µM.

In the case of `COc1cc2c(cc1OCC=C(C)C)CCN=C2C(=O)c1ccccc1`, the 50% inhibitory concentration (IC50) was determined as 9.4 µM. In other words, the single-digit micromolar range.

In turn, `COc1cc2ccnc(C(=O)c3ccccc3)c2cc1OCc1ccccc1` showed an IC50 of more than 10 µM.

For the compound `COc1cc2c(cc1OCc1ccccc1)CCN=C2C(=O)c1cccc(S(=O)(=O)c2ccc(C)cc2)c1`, half-maximal inhibition (IC50) was put at 4.1 µM.

`COc1ccc(COc2cc3ccnc(C(=O)c4ccccc4)c3cc2OC)cc1` came in with an IC50 of more than 10 µM.

Turning to `COc1cc2c(cc1O)CCN=C2C(=O)c1ccccc1`, the IC50 is more than 10 µM.

In turn, `COc1cc2c(cc1OCc1ccccc1)CCN=C2C(=O)c1ccccc1OS(=O)(=O)c1ccc(C)cc1` had an IC50 of more than 10 µM.

Compound `C/C=C/COc1ccc2c(c1)CCN=C2C(=O)c1ccccc1` came in with an IC50 of more than 10 µM.

Consider `CCCCC1=NCCc2cc(OCc3ccccc3)ccc21`, for which the IC50 is more than 10 µM.

A further test deals with L1210 (1565). In words: Percent inhibition against cells in G 1 phase by the compound at the dose 25 uM. To be noted: Mus musculus. The class given is functional.
For `COc1cc2c(cc1OCC(C)C)CCN=C2C(=O)c1ccccc1`, testing at 25 µM gave an inhibition of 63%.

`COc1cc2c(cc1OCC=C(C)C)CCN=C2C(=O)c1ccccc1` registered an inhibition at 25 µM of 65%.

`COc1cc2c(cc1OCc1ccccc1)CCN=C2C(=O)c1cccc(S(=O)(=O)c2ccc(C)cc2)c1`: at 25 µM the inhibition was 70%.

The next test relates to L1210 (1565). In words: Percent inhibition against cells in G 1 phase by the compound at the dose 10 uM. The class given is functional. To be noted: Mus musculus.
Regarding `COc1cc2c(cc1OCc1ccccc1)CCN=C2C(=O)c1ccccc1`, testing at 10 µM gave an inhibition of 85%.

`O=C(C1=NCCc2cc(OCc3ccccc3)ccc21)c1ccccc1` gave an inhibition at 10 µM of 54%.

Another test has as its system L1210 (1565). In words: Percent inhibition against cells in G 1 phase by the compound. Format: functional, Mus musculus.
Conditions: not given
For `CCCCCOc1cc2c(cc1OC)C(C)=NCC2`, the Inhibition – broadly, the drop in the measured response relative to a control, in per cent – is given as 72%.
